Test results as given in ChEMBL document CHEMBL1146536, “Pochonins A-F, new antiviral and antiparasitic resorcylic acid lactones from Pochonia chlamydosporia var. catenulata” (J Nat Prod, 2003).
The source made the active and inactive calls. The rule behind the calls is not given here.

What was measured:
[1] = target: T1, Estrogen receptor beta (Homo sapiens, UniProt Q92731); test: Agonist activity at ERbeta up to 10 uM by fluorescence polarization assay; format: functional
[2] = Cytotoxicity against PCKC by crystal violet staining; set-up: species or system Gallus gallus; conditions: chicken
Outline: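 Uninfected compound-treated primary chicken kidney cells served as toxicity controls in the 120 h monolayer assay (200, 10, 1, 0.1 ppm). Viability judged microscopically or by crystal violet after 5 min MeOH fixation.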

[3] = test system: Neospora caninum; test: Antiparasitic activity against Neospora caninum NC-1 infected in african green monkey Vero cells treated 2 hrs postinfection by MMDA assay; format: functional, organism-based
[4] = test system: Human alphaherpesvirus 1; test: Antiviral activity against HSV1 F infected in african green monkey Vero cells assessed as reduction of virus-induced cytopathic effect by cellular replication assay; format: functional, organism-based
Outline: (§1)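 HSV1 strain F replication in Vero cells, 0.1 nM to 125 µM. IC50 is the concentration reducing viral cytopathic effect by 50%; Tox50 is the concentration reducing cell viability by 50%. SI = Tox50/IC50.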

[5] = test system: Vero; test: Cytotoxicity against african green monkey Vero cells at 2.5 uM by crystal violet staining; format: cell-based; conditions: chlorocebus sabaeus
[6] = Selectivity index, ratio of cytotoxicity against african green monkey Vero cells to IC50 for HSV1 F; format: toxicity, cell-based; conditions: read-out: Selectivity Index; outline: as §1
[7] = test system: Eimeria tenella; test: Antiparasitic activity against Eimeria tenella Houghton infected in PCKC at 10 ppm treated 2 hrs postinfection by MMDA assay; format: functional, organism-based
Outline: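 Confluent primary chicken kidney cell monolayers (DMEM or RPMI with 10% FBS, glutamine, essential amino acids; 37 °C, 5% CO2) in 96-well plates infected with E. tenella Houghton; compounds added 2 h post infection at 200, 10, 1, 0.1 ppm. Stopped 120 h post infection; monolayer disruption scored microscopically or by crystal violet after MeOH fixation (2 full, 1 weak, 0 none).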

[8] = test system: Eimeria tenella; test: Antiparasitic activity against Eimeria tenella Houghton infected in PCKC at 1 ppm treated 2 hrs postinfection by MMDA assay; format: functional, organism-based
Outline: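 Primary chicken kidney cell monolayers grown to confluence with 10% FBS, glutamine and essential amino acids at 37 °C, 5% CO2, in 96-well plates. They were infected with E. tenella Houghton, and test samples were added 2 h post infection. Tested at 200, 10, 1 and 0.1 ppm; stopped at 120 h. Monolayer integrity was read microscopically or by MeOH fixation and crystal violet. Scored as full, weak, none or cytotoxic.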

[9] = target: T1, Estrogen receptor beta; test: Agonist activity at ERbeta by fluorescence polarization assay; format: functional
[10] = test system: Vero; test: Cytotoxicity against african green monkey Vero cells at 10 uM by crystal violet staining; format: cell-based; conditions: chlorocebus sabaeus
[11] = test system: Vero; test: Cytotoxicity against african green monkey Vero cells by crystal violet staining; format: cell-based; conditions: chlorocebus sabaeus
[12] = Human alphaherpesvirus 1, F, Vero

T1 sequence (Q92731 whole entry): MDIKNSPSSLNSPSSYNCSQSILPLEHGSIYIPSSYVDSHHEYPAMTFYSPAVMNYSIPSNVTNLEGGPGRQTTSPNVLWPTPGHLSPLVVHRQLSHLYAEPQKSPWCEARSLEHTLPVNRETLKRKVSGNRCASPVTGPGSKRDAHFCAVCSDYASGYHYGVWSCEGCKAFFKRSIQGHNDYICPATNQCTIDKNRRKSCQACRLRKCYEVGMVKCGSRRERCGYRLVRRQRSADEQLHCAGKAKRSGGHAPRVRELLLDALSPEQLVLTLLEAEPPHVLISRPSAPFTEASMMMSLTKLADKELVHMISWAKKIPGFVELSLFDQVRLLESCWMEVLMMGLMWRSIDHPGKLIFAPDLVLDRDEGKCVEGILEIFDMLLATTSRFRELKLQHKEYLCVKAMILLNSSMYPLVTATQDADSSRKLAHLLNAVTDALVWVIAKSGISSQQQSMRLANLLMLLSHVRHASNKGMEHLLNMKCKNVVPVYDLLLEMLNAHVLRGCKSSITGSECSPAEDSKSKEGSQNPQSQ

| Compound | Activity [1] | Activity [2] | Activity [3] | IC50 [4, 12] | Activity [4] | also measured |
| --- | --- | --- | --- | --- | --- | --- |
| C[C@H]1C[C@H]2O[C@@H]2C[C@H](O)/C=C/C(=O)Cc2c(Cl)c(O)cc(O)c2C(=O)O1 [POCHONIN B] | inactive | Toxic | inactive | 10000 nM |  |  |
| C[C@H]1C[C@H](O)C(Cl)/C=C\C=C\C(=O)Cc2c(Cl)c(O)cc(O)c2C(=O)O1 (stereo not given in full) [POCHONIN C] | inactive | Toxic | inactive | 6000 nM |  |  |
| C[C@@H]1C/C=C/CC/C=C/C(=O)Cc2c(Cl)c(O)cc(O)c2C(=O)O1 [POCHONIN D] | inactive | Toxic | inactive |  | inactive | Activity [5]: Toxic |
| C[C@H]1CCCC(=O)CCCCCc2cc(O)cc(O)c2C(=O)O1 (stereo in doubt; 19) |  |  |  |  | inactive |  |
| C[C@H]1CCCC(=O)CCCCCc2cc(O)cc(O)c2C(=O)O1 (stereo in doubt; 16) |  |  |  |  | inactive |  |
| C[C@H]1CCC[C@@H](O)CCCCCc2cc(O)cc(O)c2C(=O)O1 (stereo in doubt; 17) [TALERANOL] |  |  |  |  |  | IC50 ([4]; vero): 1500 nM |
| C[C@H]1C/C=C/C(O)C/C=C/C(=O)Cc2c(Cl)c(O)cc(O)c2C(=O)O1 (stereo not given in full) [POCHONIN E] | inactive | Toxic | inactive | 1500 nM |  |  |
| C[C@@H]1C[C@H]2O[C@@H]2CC/C=C/C(=O)Cc2cc(O)cc(O)c2C(=O)O1 [MONOCILLIN III] | inactive |  | inactive | 400 nM |  | selectivity ratio [6]: 7.5 |
| CC/C=C\[C@H](O)[C@H](O)C1=C(C)C(=O)[C@]2(O1)C(=O)N[C@@](OC)(C(=O)c1ccccc1)[C@@H]2O [PSEUROTIN A] |  |  | inactive | 50000 nM |  | Activity [7]: Active; selectivity ratio [6]: 6 |
| C[C@H]1C[C@H]2O[C@@H]2CCCCC(=O)Cc2c(Cl)c(O)cc(O)c2C(=O)O1 [TETRAHYDROMONORDEN] | inactive |  | inactive | 1500 nM |  | Activity [8]: inactive; Activity [7]: Active |
| COc1cc(O)c2c(c1)/C=C/CCC[C@H](O)CCC[C@H](C)OC2=O |  |  |  |  | inactive | Activity [9]: inactive |
| C[C@H]1C/C=C/CC/C=C/C(=O)Cc2cc(O[C@@H]3O[C@H](CO)[C@@H](O)[C@H]3O)cc(O)c2C(=O)O1 [MONOCILLIN II GLYCOSIDE] | inactive | Toxic | inactive |  |  | Activity [10]: Toxic |
| C[C@@H]1C[C@H]2O[C@@H]2/C=C\C=C\C(=O)Cc2c(Cl)c(O)cc(O)c2C(=O)O1 [RADICICOL] |  | Toxic | inactive | 200 nM |  | Activity [11]: Toxic; Activity [8]: inactive; Activity [7]: Active |
| C[C@H]1CCCC(=O)CCC/C=C/c2cc(O)cc(O)c2C(=O)O1 [ZEARALENONE] |  |  |  |  | inactive | EC50 [9]: 110 nM |
| C[C@H]1CCCC(=O)CCCCCc2cc(O)cc(O)c2C(=O)O1 (stereo in doubt; 16) [ZEARALANONE] |  |  |  |  |  | EC50 [9]: 38 nM |
| C[C@H]1C[C@H]2O[C@@H]2CC/C=C/C(=O)Cc2c(Cl)c(O)cc(O)c2C(=O)O1 [POCHONIN A] | inactive |  | inactive | 2000 nM |  | Activity [7]: Active |
| C[C@H]1CCC[C@@H](O)CCCCCc2cc(O)cc(O)c2C(=O)O1 (stereo in doubt; 21) [TALERANOL] |  |  |  |  |  | IC50 ([4]; vero): 15000 nM |
| C[C@H]1CCC[C@H](O)CCCCCc2cc(O)cc(O)c2C(=O)O1 |  |  |  |  | inactive |  |
| C[C@H]1CCCC(=O)CCCCCc2cc(O)cc(O)c2C(=O)O1 (stereo in doubt; 19) [ZEARALANONE] |  |  |  |  |  | EC50 [9]: 660 nM |
